# PTPN22 inh 2 – LYP (human) phosphatase inhibition. Q9Y2R2. recombinant LYP catalytic domain, DiFMUP fluorescence. inhibition, % at 2 µM. hit rate 0.21% among 96,000. AID 640;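 active means inhibition at 2 µM at or above a set limit, the screen mean plus 3 SD, cut at about 24% in these data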
# HIV Rev-RRE inh – inhibitors of HIV-1 Rev-RRE RNA interaction; hit rate 0.79% among 97,000; Rev peptide-RRE RNA binding, FRET; AID 704; inhibition, % at 8 µM; P05866;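 active means inhibition above the screen-wide mean plus 3 SD, cut at about 35% in these data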
# Target sequence (P05866 whole entry, looked up): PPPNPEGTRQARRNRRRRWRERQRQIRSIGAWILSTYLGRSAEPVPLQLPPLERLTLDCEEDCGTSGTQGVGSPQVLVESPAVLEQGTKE
#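 System: Cy5-labelled duplex RRE RNA binding fluorescein-labelled HIV Rev peptide; Signal: fluorescein-to-Cy5 FRET, 480 nm excitation; Also added: labelled Rev peptide; Compound: one concentration, 8 µM nominal; Buffer or medium: HEPES pH 7.5 salt buffer with EDTA; Read-out: % inhibition of FRET ratio versus controls; Schedule: 5 min preincubation and 15 min binding, 25 °C.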
# Plk1 PBD FP – Plk1 (human) PBD binding inhibition; P53350; Plk1 PBD phosphopeptide binding, fluorescence polarization; hit rate 0.13% among 97,000; inhibition, %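 (tested at about 20 µM)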; in the data active means inhibition above about 34%, passing the limit was not always enough
# hDAT+cocaine – modulates human dopamine transporter uptake under cocaine; Q01959; hit rate 1.3% among 110,000; AID 449768; LLC-PK1 hDAT cells, [14C]-dopamine uptake with cocaine IC80; actives deviate in either direction; B-score at 10 µM;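 active means Z score or B-score, a plate-position-corrected score, falls beyond the plate's 99.7% confidence bounds, in either direction; inactive means both scores lie inside the 99.7% bounds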
# PLK1 inh – blocks human PLK1 kinase activity; inhibition, % at 10 µM; P53350; hit rate 0.53% among 97,000; recombinant PLK1 kinase, TR-FRET peptide phosphorylation;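 active means inhibition of 50% or more in the single-concentration screen; inactive means inhibition below 50%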
# LYP act – LYP (human) phosphatase activation | Q9Y2R2 | recombinant LYP, DiFMUP fluorescence; 0 = plate median, 100 = signal doubled | activation, % at 2 µM | hit rate 0.11% among 96,000 | AID 697;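 active means activation at 2 µM above a set limit, the mean plus 5 SD, cut at about 37% in these data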
# Hits are given with their value; i = inactive; nt = no result shown; [ ] = remark or other dose. Only some compounds are listed: those with a hit (about 2.7% of all), similar ones and a draw of the others.
SMILES,PTPN22 inh 2,HIV Rev-RRE inh,Plk1 PBD FP,hDAT+cocaine,PLK1 inh,LYP act
CCn1c(C)c(C(C)=O)c(N2CCN(c3ccccn3)CC2)nc1=S,i,i,i,i,i,i
CCOc1ccccc1NC(=O)N1CCCC(c2nc3c(nnn3Cc3ccc(C)cc3)c(=O)[nH]2)C1 (stereo not given),i,i,i,i,i,i
CCOC(=O)Cc1csc(NC(=O)c2sc3nc4ccc(C)cc4cc3c2N)n1,i,81[fluorescence artefact?],i,i,i,i
Cc1ccc(CNC(=O)CN(Cc2ccccc2)S(C)(=O)=O)cc1,i,i,i,i,i,i
CCC(NC(=O)Nc1nnc(C(F)(F)F)s1)(C(F)(F)F)C(F)(F)F,i,i,i,-3.3,i,i
O=C(Nc1ccccc1C(=O)N1CCOCC1)c1noc2c1CCCC2,i,i,i,2.98,i,i
COc1ccc(-c2[nH]c(-c3ccccc3)nc2SCC(=O)NC2CCCC2)cc1,nt,nt,nt,4.71,nt,nt
CCN(CC)c1ccc(C=Nc2ccc(N(C)C)cc2)c(O)c1,i,81.3[fluorescence artefact?],i,i,i,i
CCNC(=S)NNC(=O)c1ccccc1OC(F)F,i,i,i,i,i,i
CCOC(=O)c1ccc(NS(=O)(=O)c2c(N)[nH]c(=O)[nH]c2=O)cc1,nt,nt,nt,i,nt,nt
COC(=O)c1cc2c(=O)n3ccccc3nc2n(Cc2cccnc2)c1=N,i,i,i,i,i,i
c1ccc(-c2nnc(CN3CCC4(CC3)OCCO4)o2)cc1,i,i,i,i,i,i
CCOC(=O)c1sc(N)c(C#N)c1COC(=O)CNC(=O)c1cc(OC)c(OC)c(OC)c1,i,53,i,i,i,i
COc1cc(/C=C2/N=C(c3ccccc3)OC2=O)c(F)cc1OCc1ccccc1,nt,nt,nt,i,nt,nt
CC(Sc1ccc(Cl)cc1)C(=O)Nc1ccc(S(=O)(=O)N2CCOCC2)cc1 (stereo not given),i,i,i,i,i,i
O=C(c1cccc(F)c1)N1CCN(c2cccc(Cl)c2)CC1,i,141.2[fluorescence artefact?],i,i,i,i
O=C(Cc1ccccc1)Nc1nc(-c2cccs2)cs1,i,i,i,i,i,i
Cc1c(C)c2cc(Cl)c(O)c(CN3CCCC(C)C3)c2oc1=O (stereo not given),i,i,i,i,i,i
COc1ccc(N=Cc2sc(O)c3ccccc23)cc1,i,128.8[fluorescence artefact?],i,i,i,i
COc1ccc(NC(=O)CSc2nnc(C)n2Cc2ccccc2)cc1,i,i,i,i,i,i
Cc1nc(-c2ccccc2)sc1C1(C)CC(c2ccc(OC(F)(F)F)cc2)=NO1 (stereo not given),nt,nt,nt,i,nt,nt
CCCCOc1ccc(-c2c(C#N)c(N)nc(SCC(N)=O)c2C#N)cc1,i,i,i,-2.3,i,i
CCc1nnc(NC(=O)c2ccc(-c3cccc(C(F)(F)F)c3)o2)s1,i,i,i,-7.6,i,i
CCCc1cc(=O)[nH]c(SCc2cc(Cl)ccc2OC(F)F)n1,i,i,i,i,i,i
CCN1CCc2c(sc(N)c2C#N)C1,i,69.0,i,i,i,i
SMILES,PTPN22 inh 2,HIV Rev-RRE inh,Plk1 PBD FP,hDAT+cocaine,PLK1 inh,LYP act
Cc1ccccc1-n1c(SCc2c(C)noc2C)nnc1-c1c[nH]c2ccccc12,i,i,i,i,i,i
Cc1cc(=O)n2nc(-c3ccccc3)sc2c1C#N,nt,nt,nt,2.5,nt,nt
COc1ccc(OC)c(S(=O)(=O)NCc2csc(-c3ccccc3)n2)c1,i,i,i,2.4,i,i
O=C(c1cccn2c(=O)c3cc4ccccc4cc3nc12)N1CCN(c2ccccc2)CC1,i,44,i,nt,i,i
O=C(NCc1ccc2[nH]c3c(c2c1)CCCC3)c1ccc(S(=O)(=O)N2CCOCC2)cc1,nt,nt,nt,i,nt,nt
CCOc1cc(C2C(C#N)=C(N)OC(C)=C2C(C)=O)cc(Br)c1O (stereo not given),i,50,i,i,i,i
CN(C(=O)c1cnc(N2CCN(c3ncccn3)CC2)c2ccccc12)c1ccc(Cl)cc1,i,i,i,i,i,i
CCOC(=O)c1c(N2C(=O)Nc3cc(Cl)c(Cl)cc3N2O)sc2c1CCCCC2,32,i,i,3.8,i,i
O=C1COc2ccc(C(=O)c3ccccc3)cc2CN1,i,i,i,3.41,i,i
O=c1nc(-c2ccccc2)c2ccccc2[nH]1,i,i,i,i,60,i
NC(=O)c1ccccc1NS(=O)(=O)c1cccs1,i,i,i,-3.16,i,i
O=C(Nc1cccc(F)c1)N1CCN(C/C=C/c2ccccc2)CC1,i,i,i,2.21,i,i
CCSCCOC(=O)C1=C(C)NC(=O)NC1c1ccccc1 (stereo not given),i,i,i,i,60.6,i
O=C(c1csc2c1CCCCC2)N1CCN(c2ncccn2)CC1,i,i,i,i,i,i
c1ccc(-n2ncc3c(NCc4cccnc4)ncnc32)cc1,i,i,i,2.6,i,i
CN(C)/C=N/c1c(C#N)cnn1-c1ccccc1,i,i,i,i,i,i
CCn1c(SCc2nc3sc(C(=O)O)c(C)c3c(=O)[nH]2)nc2ccccc21,i,60.1,i,nt,56.2,i
CC(C)OCCCn1c(=N)c(C(N)=S)cc2c(=O)n3ccccc3nc21,i,66,i,i,i,i
O=C(Nc1ccncc1)C1CCCN(S(=O)(=O)c2cccc3cccnc23)C1 (stereo not given),i,i,i,i,i,i
Cc1cccc(C(=O)N/N=C/c2ccc(OCC(=O)N3CCCCC3)cc2)c1,i,i,i,2.19,i,i
CN1CCc2nc(NC(=O)c3cccc(OC(F)F)c3)sc2C1,i,64.7,i,i,i,i
Nc1nnnn1/N=C/c1ccccc1C(F)(F)F,68.8,i,i,i,i,i
CN(c1ccc(OCC(=O)N2CCCCC2)cc1)S(=O)(=O)c1cccs1,nt,nt,nt,3,nt,nt
COCCn1c(SCc2nc3sc(C(=O)OC)c(C)c3c(=O)[nH]2)nc2ccccc21,i,i,i,i,i,i
CCCN1CCCc2cc(CN)ccc21,i,46,i,-2.4,i,i
SMILES,PTPN22 inh 2,HIV Rev-RRE inh,Plk1 PBD FP,hDAT+cocaine,PLK1 inh,LYP act
Cc1ccc(Cn2nnc3c(=O)[nH]c(C4CCN(C(=O)Cc5cccs5)CC4)nc32)cc1,i,i,i,3.4,i,i
Cc1ccc2nc3sc(C(=O)Nc4ccc(N5CCOCC5)cc4)c(N)c3cc2c1,i,i,i,nt,i,i
Cc1ccc2[nH]c(=O)c(CN(CCc3ccccc3)Cc3nnnn3CC3CCCO3)cc2c1 (stereo not given),i,i,i,i,i,i
N#CC1=C(N)SC(N)=C(C#N)C1CCC1CCCCC1,i,68,i,i,i,i
COc1ccc(CCNC(=O)COc2ccc(S(=O)(=O)N3CCOCC3)cc2)cc1OC,i,i,i,i,i,i
COc1ccc(OC)c(-n2c(SCC(N)=O)nnc2-c2c[nH]c3ccccc23)c1,nt,i,i,i,69.6,nt

# Compound activity deposited in PubChem BioAssay by several laboratories.
